Converted amounts (≈) assume the structure as drawn. The source made the active and inactive calls. The calls are words filed in the database; no cut-off is given here.
Experiments:
Escherichia coli [1] = assay: Antibacterial activity against Escherichia coli AS19; assay type: functional, organism-based
Outline: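 AS19 culture at 0.5 McFarland, exponential phase, diluted 1000-fold in Mueller Hinton medium containing 100 mM Tris pH 7.5, exposed to increasing inhibitor concentrations […]. Growth followed by absorbance at 600 nm every 5 min for 10 h at 37°C.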

[2] = test system: Escherichia coli BL21(DE3); assay: Inhibition of Escherichia coli BL21(DE3) methionine aminopeptidase up to 100 uM in presence of Fe(II) metal ions
Outline: (§1)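 Purified apoenzyme (500 nM) in 50 mM MOPS pH 7.0 with 200 µM Met-AMC, activated by 50 µM FeCl2 plus 100 µM ascorbic acid (Fe), 10 µM CoCl2 (Co) or 20 µM MnCl2 (Mn), with serially diluted inhibitor. AMC release read by fluorescence (ex 360/em 460) at room temperature. IC50 from non-linear fit of percent inhibition versus concentration.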

[3] = test system: Escherichia coli BL21(DE3); assay: Inhibition of Escherichia coli BL21(DE3) methionine aminopeptidase up to 100 uM in presence of Co(II) metal ions; outline: as §1
[4] = test system: Escherichia coli BL21(DE3); assay: Inhibition of Escherichia coli BL21(DE3) methionine aminopeptidase up to 100 uM in presence of Mn(II) metal ions; outline: as §1
[5] = Inhibition of Escherichia coli BL21(DE3) methionine aminopeptidase in presence of Fe(II) metal ions
Outline: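 Purified BL21(DE3)-expressed E. coli MetAP apoenzyme at 500 nM, activated with 50 μM FeCl2 plus 100 μM ascorbic acid. Buffer was 50 mM MOPS pH 7.0 with 200 μM Met-AMC, at room temperature. Hydrolysis was followed by fluorescence (ex 360/em 460 nm) at serially diluted inhibitor concentrations. IC50 was obtained by non-linear curve fit of percent inhibition.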

Bacillus subtilis = assay: Antibacterial activity against Bacillus subtilis; assay type: functional, organism-based
Outline: (§2)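 Exponential-phase culture at 0.5 McFarland diluted 1000-fold in Mueller Hinton medium with 100 mM Tris pH 7.5, mixed with inhibitor at increasing concentrations plus resazurin (110 µM final). Fluorescence (ex 530/em 590) read every 5 min for 10 h at 37°C.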

Priestia megaterium = assay: Antibacterial activity against Bacillus megaterium; assay type: functional, organism-based; outline: as §2
Escherichia coli [6] = assay: Antibacterial activity against Escherichia coli D22; assay type: functional, organism-based; outline: as §2
[7] = Inhibition of Escherichia coli BL21(DE3) methionine aminopeptidase in presence of Mn(II) metal ions
Outline: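 E. coli MetAP apoenzyme, recombinant from BL21(DE3), at 500 nM and metallated with 20 μM MnCl2. Contained 50 mM MOPS pH 7.0 and 200 μM Met-AMC, at room temperature. IC50 was derived by non-linear fit of percent inhibition versus concentration.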

[8] = Inhibition of Escherichia coli BL21(DE3) methionine aminopeptidase in presence of Co(II) metal ions
Outline: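 Recombinant E. coli MetAP apoenzyme purified from BL21(DE3) cells, used at 500 nM and activated with 10 μM CoCl2. Buffer was 50 mM MOPS pH 7.0 with 200 μM Met-AMC substrate, at room temperature. AMC release was read by fluorescence (ex 360/em 460 nm) across serially diluted inhibitor. IC50 came from non-linear fitting of percent inhibition.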

| Structure (SMILES) | IC50 (Escherichia coli [1]) [µM] | Activity [2] | Activity [3] | Activity [4] | IC50 [5] [µM] | IC50 (Bacillus subtilis) [µM] | MIC (Bacillus subtilis) [µg/mL] | IC50 (Priestia megaterium) [µM] | MIC (Priestia megaterium) [µg/mL] | MIC (Escherichia coli [1]) [µg/mL] | IC50 (Escherichia coli [6]) [µM] | MIC (Escherichia coli [6]) [µg/mL] | IC50 [7] [µM] | IC50 [8] [µM] |
| --- | --- | --- | --- | --- | --- | --- | --- | --- | --- | --- | --- | --- | --- | --- |
| Cc1nc(-c2ccc(N)c([N+](=O)[O-])c2)cs1 | 204 | inactive | inactive | inactive | – | – | – | – | – | – | – | – | – | – |
| CCCc1ccsc1-c1ccc(O)c(O)c1 | 15.5 | – | – | – | 14 | 14.9 | 4 (≈ 17.1 µM) | 15.5 | 6 (≈ 25.6 µM) | 4 (≈ 17.1 µM) | 43 | 19 (≈ 81.1 µM) | 34.3 | 100 |
| CCc1ccsc1-c1ccc(O)c(O)c1 | 15.4 | – | – | – | 12.9 | 21.8 | 7 (≈ 31.8 µM) | 27.8 | 11 (≈ 49.9 µM) | 5 (≈ 22.7 µM) | 11.8 | 6 (≈ 27.2 µM) | – | 62.6 |
| Cc1nc(C(=O)NC2CC2)c(-c2ccc(O)c(O)c2)s1 | 125 | – | – | – | 11.1 | 113 | 51 (≈ 176 µM) | 75.5 | 62 (≈ 214 µM) | 138 (≈ 475 µM) | 167 | 103 (≈ 355 µM) | 100 | 92.3 |
| Cc1sc(C)c(-c2ccc(O)c(O)c2)c1Br | 10.8 | – | – | – | 3.1 | 12.8 | 8 (≈ 26.7 µM) | 17.5 | 10 (≈ 33.4 µM) | 5 (≈ 16.7 µM) | 7.7 | 9 (≈ 30.1 µM) | 2.1 | 2.4 |
| Oc1ccc(-c2nccs2)cc1O | 235 | – | – | – | 16.6 | 397 | 193 (≈ 999 µM) | 224 | 112 (≈ 580 µM) | 198 (≈ 1020 µM) | 98.7 | 66 (≈ 342 µM) | > 100 | > 100 |
| Oc1ccc(-c2cc(Cl)sc2Cl)cc1O | 6.1 | – | – | – | 20.2 | 6 | 2 (≈ 7.66 µM) | 5 | 1 (≈ 3.83 µM) | 3 (≈ 11.5 µM) | 7.3 | 2 (≈ 7.66 µM) | 48.6 | 62.4 |
| N#Cc1ccc(-c2ccc(O)c(O)c2)s1 | 20.1 | – | – | – | 14.8 | 14.6 | 13 (≈ 59.8 µM) | 15.3 | 9 (≈ 41.4 µM) | 11 (≈ 50.6 µM) | 44.2 | 15 (≈ 69 µM) | 30.4 | 36.3 |
| Oc1ccc(-c2sccc2CCBr)cc1O | 11.3 | – | – | – | 7.3 | 25.2 | 10 (≈ 33.4 µM) | 21.1 | 14 (≈ 46.8 µM) | 5 (≈ 16.7 µM) | 86 | 51 (≈ 170 µM) | 22.4 | 14 |
| Nc1nc(-c2ccc(O)c(O)c2)cs1 | 145 | – | – | – | 6.6 | 28.6 | 13 (≈ 62.4 µM) | 36.9 | 26 (≈ 125 µM) | 39 (≈ 187 µM) | 39.9 | 11 (≈ 52.8 µM) | > 100 | > 100 |
| Cc1ccc(-c2ccc(O)c(O)c2)s1 | 87.7 | – | – | – | 32.7 | 25.1 | 10 (≈ 48.5 µM) | 26 | 10 (≈ 48.5 µM) | 60 (≈ 291 µM) | 39.1 | 18 (≈ 87.3 µM) | 28 | 51.5 |
| Oc1ccc(-c2ccsc2)cc1O | 29.9 | – | – | – | 3.8 | 15.7 | 9 (≈ 46.8 µM) | 19.2 | 10 (≈ 52 µM) | 15 (≈ 78 µM) | 2 | 2 (≈ 10.4 µM) | 27.5 | 40.4 |
| Oc1ccc(-c2ccc(Cl)s2)cc1O | 15.5 | – | – | – | 12.8 | 7.1 | 2 (≈ 8.82 µM) | 6.3 | 2 (≈ 8.82 µM) | 7 (≈ 30.9 µM) | 7.5 | 3 (≈ 13.2 µM) | 44.8 | > 100 |
| Cc1nc(C(=O)NC(C)C)c(-c2ccc(O)c(O)c2)s1 | 116 | – | – | – | 15.4 | 186 | 125 (≈ 428 µM) | 175 | 122 (≈ 417 µM) | 121 (≈ 414 µM) | 93.8 | 73 (≈ 250 µM) | > 100 | > 100 |
| O=C(NC1CC1)c1ccc(-c2ccc(O)c(O)c2)s1 | 110 | – | – | – | 23.8 | 211 | 122 (≈ 443 µM) | 133 | 85 (≈ 309 µM) | 78 (≈ 283 µM) | 238 | 105 (≈ 381 µM) | 34 | 28.5 |
| Oc1ccc(-c2cccs2)cc1O | 32.8 | – | – | – | 5.1 | 16.1 | 7 (≈ 36.4 µM) | 21.2 | 9 (≈ 46.8 µM) | – | 4 | 3 (≈ 15.6 µM) | 15.7 | 23.7 |
| CCCCc1ccsc1-c1ccc(O)c(O)c1 | 12.4 | – | – | – | 9.2 | 7.8 | 3 (≈ 12.1 µM) | 7.6 | 3 (≈ 12.1 µM) | 5 (≈ 20.1 µM) | 13.5 | 5 (≈ 20.1 µM) | 48.2 | > 100 |
| O=C(NC1CC1)c1ccsc1-c1ccc(O)c(O)c1 | 116 | – | – | – | 7.8 | 109 | 56 (≈ 203 µM) | 54 | 79 (≈ 287 µM) | 113 (≈ 410 µM) | 254 | 151 (≈ 548 µM) | > 100 | > 100 |
| Cc1cc(-c2ccc(O)c(O)c2)c(C)s1 | 18.5 | – | – | – | 7.4 | 16.5 | 5 (≈ 22.7 µM) | 16 | 5 (≈ 22.7 µM) | 9 (≈ 40.9 µM) | 3.7 | 4 (≈ 18.2 µM) | > 100 | > 100 |

Reference: ChEMBL document CHEMBL1140109, “Discovery of inhibitors of Escherichia coli methionine aminopeptidase with the Fe(II)-form selectivity and antibacterial activity” (J Med Chem, 2008)
